Among the data in ChEMBL document CHEMBL5674883, “The Heterochromatin Landscape in Migrating Cells and the Importance of H3K27me3 for Associated Transcriptome Alterations” (Cells, 2018) are log2FC values, retold here.

Holding throughout (assay type): cell-based
The target in experiment [1] is Histone-lysine N-methyltransferase EZH2 (Mus musculus) (UniProt Q61188). The experiment can be described thus: Inhibition of EZH2 in mouse B16-F1 migrating cells assessed as fold change in H3K27me3-buffered regulated A130010J15Rik-mRNA expression at 3 uM measured by […] analysis relative to control cells. Put shortly:
(§1)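 Confluent B16-F1 cells on fibronectin-coated plates, cultured at 37 °C and 7% CO2, were scratched at multiple sites to induce migration. They were then held 3 h in growth medium containing 3 µM GSK343, with the inhibitor added 3 h before lysis. Unscratched cells served as controls. Poly A mRNA was analysed by RNA-seq (n=3 GSK343, n=5 controls). Linear models removed batch effects, and buffered genes were those altered only under GSK343 (FDR <0.05, fold change >1.3).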

Experiment [2] has the same target. The experiment can be described thus: Inhibition of EZH2 in mouse B16-F1 migrating cells assessed as fold change in H3K27me3-buffered regulated Fam60a-mRNA expression at 3 uM measured by […] analysis relative to control cells. Put shortly:
as §1

Experiment [3] shares this target. The experiment can be described thus: Inhibition of EZH2 in mouse B16-F1 migrating cells assessed as fold change in H3K27me3-independent regulated Selenbp1-mRNA expression at 3 uM measured by […] analysis relative to control cells. The gist of the method:
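Confluent B16-F1 cells on fibronectin-coated plates were scratched at multiple sites, washed once with DMEM and left to migrate 3 h in growth medium (37 °C, 7% CO2); unscratched cells served as control. GSK343 (3 µM) was added 3 h before lysis. Poly A mRNA was sequenced (RNA-seq), with 5 replicates for untreated and 3 for treated cells. Differential expression was called by linear model with batch correction, at FDR <0.05 and fold change ≥1.3.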

For experiment [4], the target named is RNA polymerase II (Mus musculus) (UniProt P08775+Q8CFI7+P97760+A0A3Q4L2S8+Q80UW8+P61219+P62488+Q923G2+P60898+O08740+Q63871+P62876). The experiment can be described thus: Inhibition of RNA polymerase II in mouse B16-F1 migrating cells assessed as fold change in BC004004-RNA stability at 0.1 mM measured by […] analysis relative to control cells.

Molecules are shown by their SMILES.

Chain of Histone-lysine N-methyltransferase EZH2 (Mus musculus) (Q61188 whole entry): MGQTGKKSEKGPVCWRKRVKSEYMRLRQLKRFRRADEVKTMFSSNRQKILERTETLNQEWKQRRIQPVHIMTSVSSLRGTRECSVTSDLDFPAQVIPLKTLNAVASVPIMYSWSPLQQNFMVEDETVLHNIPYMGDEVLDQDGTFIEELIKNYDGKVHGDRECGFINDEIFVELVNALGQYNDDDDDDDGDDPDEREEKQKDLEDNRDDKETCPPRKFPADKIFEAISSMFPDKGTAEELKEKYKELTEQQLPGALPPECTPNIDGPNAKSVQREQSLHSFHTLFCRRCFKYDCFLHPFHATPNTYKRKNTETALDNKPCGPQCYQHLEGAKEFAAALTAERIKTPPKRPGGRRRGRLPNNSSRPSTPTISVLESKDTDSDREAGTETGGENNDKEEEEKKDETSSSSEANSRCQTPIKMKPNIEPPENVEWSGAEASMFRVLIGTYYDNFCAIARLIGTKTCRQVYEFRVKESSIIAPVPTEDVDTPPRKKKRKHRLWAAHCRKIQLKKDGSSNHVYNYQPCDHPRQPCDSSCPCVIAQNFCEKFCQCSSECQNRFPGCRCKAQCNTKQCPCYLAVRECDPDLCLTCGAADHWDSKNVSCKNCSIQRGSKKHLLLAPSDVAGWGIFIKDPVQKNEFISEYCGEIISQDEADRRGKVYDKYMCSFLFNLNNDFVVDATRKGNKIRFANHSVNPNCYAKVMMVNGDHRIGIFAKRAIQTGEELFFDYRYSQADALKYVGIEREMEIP

With `CCCc1cc(C)[nH]c(=O)c1CNC(=O)c1cc(-c2ccnc(N3CCN(C)CC3)c2)cc2c1cnn2C(C)C`, the results for the log2FC in experiment [1], in experiment [2] and in experiment [3] were -0.42, -0.61 and 1.01, respectively.
`OC[C@H]1O[C@@H](n2cnc3cc(Cl)c(Cl)cc32)[C@H](O)[C@@H]1O`: the log2FC in experiment [4] was 0.39.
